From ChEMBL document CHEMBL1156631 (J Med Chem, 2008) come the findings set out here.

Bounds are passed on as bounds.

Assay [1] deals with T1, Cannabinoid receptor 1 (Homo sapiens, UniProt P21554). Briefly: Agonist activity at human CB1 receptor expressed in Sf9 cells by GTP-europium binding assay. An outline of the steps: (§1)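 Membranes were from Sf9 insect cells cotransfected with CB1 or CB2 plus Gαi3 (Bmax 1.7 pmol/mL). Compound (0.01 nM–10 µM, 1% DMSO final) was added to buffer with Hepes, BSA, 10 mM MgCl2, 150 mM NaCl, 5 µM GDP, 10 nM GTP-europium, saponin and membranes (CB1 4.5 µg/well, CB2 14 µg/well). 100% efficacy was set by 3 µM reference agonist.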

Assay [2] deals with T2, Cannabinoid receptor 2 (Homo sapiens, UniProt P34972). The assay can be described thus: Agonist activity at human recombinant CB2 receptor expressed in Sf9 cells by GTP-europium binding assay. An outline of the steps:
as §1

Assay [3] has as its target T1, Cannabinoid receptor 1. Briefly: Agonist activity at human recombinant CB1 receptor expressed in Sf9 cells by GTP-europium binding assay relative to CP-55940. The procedure, abridged:
(§2)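 Membranes were from Sf9 insect cells cotransfected with CB1 or CB2 plus Gαi3 (Bmax 1.7 pmol/mL). Compound (0.01 nM–10 µM, 1% DMSO final) was added to buffer with Hepes, BSA, 10 mM MgCl2, 150 mM NaCl, 5 µM GDP, 10 nM GTP-europium, saponin and membranes (CB1 4.5 µg/well, CB2 14 µg/well). Incubation was 45 min at room temperature, then filtration and washing, with fluorescence read at 615 nm. 100% efficacy was set by 3 µM reference agonist.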

The target of assay [4] is T2, Cannabinoid receptor 2. The assay can be described thus: Agonist activity at human recombinant CB2 receptor expressed in Sf9 cells by GTP-europium binding assay relative to CP-55940. The procedure, abridged:
as §2

Assay [5] addresses T1, Cannabinoid receptor 1. The assay can be described thus: Agonist activity at human recombinant CB1 receptor expressed in CHO-K1 cells assessed as inhibition of forskolin-stimulated intracellular cAMP level. The assay is classed as functional, cell-based. An outline of the steps:
(§3)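 CHO-K1 cells stably expressing human or rat CB1 or CB2 were used. Compounds were diluted from DMSO into HBSS/HEPES/BSA buffer containing 60 µM forskolin, then combined with 5000 cells/well plus Alexa647 anti-cAMP antibody, 1 h at room temperature. A biotinylated-cAMP detection mix was added for another 1 h.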

The target of assay [6] is T2, Cannabinoid receptor 2. Briefly: Agonist activity at human recombinant CB2 receptor expressed in CHO-K1 cells assessed as inhibition of forskolin-stimulated intracellular cAMP level. The assay is classed as functional, cell-based. The procedure, abridged:
as §3
(In general: Cyclic AMP is a second messenger, typically raised through Gs and lowered through Gi signalling.)

Assay [7] concerns the target T1, Cannabinoid receptor 1. Briefly: Agonist activity at human recombinant CB1 receptor expressed in CHO-K1 cells assessed as inhibition of forskolin-stimulated intracellular cAMP level relative to CP-55940. The assay is classed as functional, cell-based. The procedure, abridged:
(§4)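 CHO-K1 cells stably expressing human or rat CB1 or CB2 were used. Compounds were diluted from DMSO into HBSS/HEPES/BSA buffer containing 60 µM forskolin, then combined with 5000 cells/well plus Alexa647 anti-cAMP antibody, 1 h at room temperature. A biotinylated-cAMP detection mix was added for another 1 h. Emission at 665 nm gave concentration-response curves and EC50; Emax is expressed as a percentage of the reference agonist maximum.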

For assay [8], the target named is T2, Cannabinoid receptor 2. The assay can be described thus: Agonist activity at human recombinant CB2 receptor expressed in CHO-K1 cells assessed as inhibition of forskolin-stimulated intracellular cAMP level relative to CP-55940. The assay is classed as functional, cell-based. An outline of the steps:
as §4

For assay [9], the target named is Cannabinoid receptor 1 (Rattus norvegicus, UniProt P20272). Briefly: Agonist activity at rat recombinant CB1 receptor expressed in CHO-K1 cells assessed as inhibition of forskolin-stimulated intracellular cAMP level. The assay is classed as functional, cell-based. An outline of the steps:
as §3

Assay [10] deals with T3, Cannabinoid receptor 2 (Rattus norvegicus, UniProt Q9QZN9).
T3 sequence (Q9QZN9 whole entry): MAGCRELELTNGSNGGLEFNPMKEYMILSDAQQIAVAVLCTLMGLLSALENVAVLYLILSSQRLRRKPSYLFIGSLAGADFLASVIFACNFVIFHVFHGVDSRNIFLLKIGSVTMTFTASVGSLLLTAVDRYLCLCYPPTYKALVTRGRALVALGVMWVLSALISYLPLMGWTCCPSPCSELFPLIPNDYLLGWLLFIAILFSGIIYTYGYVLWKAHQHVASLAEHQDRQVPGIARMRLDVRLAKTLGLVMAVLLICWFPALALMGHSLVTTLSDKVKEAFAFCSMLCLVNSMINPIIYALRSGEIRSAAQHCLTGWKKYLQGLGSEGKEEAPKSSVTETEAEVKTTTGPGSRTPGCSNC
The assay can be described thus: Agonist activity at rat recombinant CB2 receptor expressed in CHO-K1 cells assessed as inhibition of forskolin-stimulated intracellular cAMP level. The assay is classed as functional, cell-based. An outline of the steps:
as §4

In assay [11] the target is Cannabinoid receptor 1 (Rattus norvegicus) (UniProt P20272). The assay can be described thus: Agonist activity at rat recombinant CB1 receptor expressed in CHO-K1 cells assessed as inhibition of forskolin-stimulated intracellular cAMP level relative to CP-55940. The assay is classed as functional, cell-based. An outline of the steps: as §4
Assay [12] concerns the target T4, Cannabinoid receptor 2 (Rattus norvegicus) (UniProt Q9QZN9).
T4 sequence (whole entry): T3 sequence (Q9QZN9 whole entry)
Briefly: Agonist activity at rat recombinant CB2 receptor expressed in CHO-K1 cells assessed as inhibition of forskolin-stimulated intracellular cAMP level relative to CP-55940. Format: functional, cell-based. The procedure, abridged:
as §4

The term EC50 denotes the concentration needed to bring the measured effect to its halfway point. The Emax is the maximal effect, on the per cent scale that the assay sets.

Cannabinoid receptor 1 (Rattus norvegicus, UniProt P20272), sequence (P20272 whole entry): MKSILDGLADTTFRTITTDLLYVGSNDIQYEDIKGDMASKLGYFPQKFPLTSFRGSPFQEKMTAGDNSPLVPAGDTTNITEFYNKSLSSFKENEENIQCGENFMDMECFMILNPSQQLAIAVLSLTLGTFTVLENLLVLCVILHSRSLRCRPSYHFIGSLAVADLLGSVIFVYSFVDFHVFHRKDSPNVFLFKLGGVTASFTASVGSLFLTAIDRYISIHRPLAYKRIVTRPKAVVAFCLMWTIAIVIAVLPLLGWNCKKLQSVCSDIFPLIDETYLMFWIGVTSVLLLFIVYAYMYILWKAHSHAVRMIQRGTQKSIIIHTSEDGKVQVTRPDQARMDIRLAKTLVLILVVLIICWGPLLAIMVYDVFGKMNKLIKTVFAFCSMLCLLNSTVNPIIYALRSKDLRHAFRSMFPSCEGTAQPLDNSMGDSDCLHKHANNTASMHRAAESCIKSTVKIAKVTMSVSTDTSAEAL
Cannabinoid receptor 1 (Rattus norvegicus), sequence (P20272 whole entry): as above
T1 sequence (P21554 whole entry): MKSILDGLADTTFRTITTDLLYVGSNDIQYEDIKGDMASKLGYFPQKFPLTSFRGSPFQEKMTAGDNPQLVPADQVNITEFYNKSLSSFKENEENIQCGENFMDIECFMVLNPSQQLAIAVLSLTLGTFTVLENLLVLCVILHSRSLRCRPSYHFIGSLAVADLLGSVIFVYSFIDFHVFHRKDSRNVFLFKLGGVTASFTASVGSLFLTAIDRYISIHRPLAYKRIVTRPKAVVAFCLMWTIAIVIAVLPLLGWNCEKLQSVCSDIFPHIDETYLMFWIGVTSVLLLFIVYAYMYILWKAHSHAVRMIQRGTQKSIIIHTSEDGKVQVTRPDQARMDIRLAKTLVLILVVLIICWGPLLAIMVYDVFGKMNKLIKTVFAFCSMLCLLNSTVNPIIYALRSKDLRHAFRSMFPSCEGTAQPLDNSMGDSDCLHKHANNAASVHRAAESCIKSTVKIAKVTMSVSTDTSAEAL
T2 sequence (P34972 whole entry): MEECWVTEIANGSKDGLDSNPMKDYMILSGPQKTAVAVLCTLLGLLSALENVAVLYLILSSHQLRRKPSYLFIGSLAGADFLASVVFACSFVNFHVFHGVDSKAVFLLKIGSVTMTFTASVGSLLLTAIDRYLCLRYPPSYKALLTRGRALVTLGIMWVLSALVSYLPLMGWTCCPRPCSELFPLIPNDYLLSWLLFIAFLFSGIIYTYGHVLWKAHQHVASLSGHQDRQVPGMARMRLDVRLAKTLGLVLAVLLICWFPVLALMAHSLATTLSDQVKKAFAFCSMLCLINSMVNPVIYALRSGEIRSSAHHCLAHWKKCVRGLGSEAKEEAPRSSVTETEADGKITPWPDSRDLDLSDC

For the molecule `CCn1c2ccccc2c2cc(NC(=O)CCc3nc(-c4ccc(F)cc4Cl)no3)ccc21`, the half-maximal effective concentration (EC50) in assay [1] was 1200 nM; in [2], 1.8 nM; in assay [5], greater than 1000 nM; in assay [6], 0.6 nM; in [9], 330 nM; in assay [10], 0.4 nM. Also, the Emax in assay [3] was 65%; in assay [4] it was 98%; in [7] it was 20%; in assay [8] it was 100%; in [11], 79%; in assay [12], 98%.

On to `O=C(CCc1nc(-c2ccc(F)cc2Cl)no1)Nc1ccc(C(F)(F)F)nc1`, for which the EC50 in assay [1] is 2800 nM; in [2], 97 nM; in assay [5], greater than 1000 nM; in assay [6], 78 nM; in [9] it was greater than 1000 nM; in [10], 73 nM. Also, the Emax in assay [3] was 17%; in assay [4] it was 120%; in [8] it was 96%; in assay [12], 95%.

`Fc1ccc(-c2noc(CCCNc3nc4ccc(Cl)cc4s3)n2)c(Cl)c1`: the EC50 is 3300 nM in assay [1]; 170 nM in assay [2]; greater than 1000 nM in assay [5]; 110 nM in assay [6]; greater than 1000 nM in assay [9]; 290 nM in assay [10]. For the same molecule, the Emax in assay [3] amounted to 16%; in assay [4], 100%; in [7], 25%; in [8] it was 87%; in assay [11] it was 45%; in assay [12], 66%.

For `CCn1c2ccccc2c2cc(NC(=O)CCc3nc(-c4ccc(F)cc4C)no3)ccc21`, the EC50 in [1] was 1400 nM; in [2], 0.089 nM; in assay [5] it was greater than 1000 nM; in [6] it was 0.47 nM; in assay [9] it was 280 nM; in [10], 0.27 nM. The Emax in assay [3] came to 24%; in assay [4] it was 120%; in assay [8], 100%; in [11], 81%; in assay [12], 110%.

On to `CCn1c2ccccc2c2cc(NC(=O)CCc3nc(-c4ccc(F)cc4C#N)no3)ccc21`, for which the EC50 in [1] was 709 nM; in assay [2], 0.85 nM; in assay [5], greater than 1000 nM; in assay [6] it was 0.33 nM; in [9], 240 nM; in assay [10] it was 0.13 nM. The Emax in assay [3] stood at 39%; in assay [4], 120%; in assay [7], 12%; in [8], 110%; in assay [11], 84%; in assay [12], 130%.

Take `N#Cc1cc(NCCCc2nc(-c3ccc(F)cc3Cl)no2)cnc1OCC(F)(F)F`: the EC50 in assay [1] is 1300 nM; in assay [2], 31 nM; in [5], greater than 1000 nM; in assay [6], 360 nM; in assay [9], greater than 1000 nM; in assay [10], 130 nM. The maximal effect (Emax) in [3] amounted to 24%; in assay [4], 110%; in [8] it was 87%; in assay [12] it was 85%.

`CC(C)(C)c1cc(NCCCc2nc(-c3ccc(F)cc3Cl)no2)no1`: the EC50 was 670 nM in assay [1]; 27 nM in [2]; greater than 1000 nM in assay [5]; 130 nM in assay [6]; greater than 1000 nM in assay [9]; 190 nM in assay [10]. In addition, the Emax in assay [3] stood at 33%; in [4] it was 110%; in assay [8], 90%; in assay [12], 82%.
